What was measured:
[1] = target: High affinity cAMP-specific and IBMX-insensitive 3',5'-cyclic phosphodiesterase 8A (Homo sapiens) (UniProt O60658); experiment: Inhibition of recombinant full length human N-terminal GST-tagged PDE8A1 expressed in baculovirus infected Sf9 cells at 100 nM using iFl-cAMP/iFl-cGMP as substrate by mobility shift assay relative to control
[2] = target: T1, Dual specificity calcium/calmodulin-dependent 3',5'-cyclic nucleotide phosphodiesterase 1C (Homo sapiens, UniProt Q14123); experiment: Inhibition of Ca2+/calmodulin-induced full-length recombinant human N-terminal GST-tagged PDE1C expressed in baculovirus infected Sf9 insect cells using cAMP as substrate pretreated for 10 mins followed by substrate addition and measured after 30 mins by kinase-Glo luminescence assay
T1 sequence (Q14123 whole entry, canonical isoform): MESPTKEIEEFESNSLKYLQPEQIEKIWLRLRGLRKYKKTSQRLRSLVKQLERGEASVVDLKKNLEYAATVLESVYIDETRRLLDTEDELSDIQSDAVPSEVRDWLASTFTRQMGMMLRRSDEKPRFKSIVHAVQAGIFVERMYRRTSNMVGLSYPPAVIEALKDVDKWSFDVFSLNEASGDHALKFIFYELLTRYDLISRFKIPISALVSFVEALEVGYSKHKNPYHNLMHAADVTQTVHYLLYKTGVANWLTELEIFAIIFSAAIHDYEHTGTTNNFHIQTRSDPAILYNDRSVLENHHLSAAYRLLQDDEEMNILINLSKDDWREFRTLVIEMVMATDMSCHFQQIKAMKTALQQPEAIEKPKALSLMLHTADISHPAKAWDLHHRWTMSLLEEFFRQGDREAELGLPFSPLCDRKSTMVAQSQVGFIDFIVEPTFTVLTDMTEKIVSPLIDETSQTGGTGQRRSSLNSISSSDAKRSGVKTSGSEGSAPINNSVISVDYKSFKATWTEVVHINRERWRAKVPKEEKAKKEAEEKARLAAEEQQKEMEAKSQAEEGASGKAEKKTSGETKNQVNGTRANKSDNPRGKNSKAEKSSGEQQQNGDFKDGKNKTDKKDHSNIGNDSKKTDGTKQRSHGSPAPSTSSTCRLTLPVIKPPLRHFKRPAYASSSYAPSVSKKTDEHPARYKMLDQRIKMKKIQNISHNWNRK
How it was run: (§1)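 Selectivity screen run as a PDE-Glo enzymatic-activity luminescence assay, with IC50 values determined against each counter-screen PDE isoform.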

[3] = target: T2, cAMP and cAMP-inhibited cGMP 3',5'-cyclic phosphodiesterase 10A (Homo sapiens, UniProt Q9Y233); experiment: Inhibition of Ca2+/calmodulin-induced recombinant human full length N-terminal GST-tagged PDE10A1 expressed in baculovirus infected Sf9 cells using cAMP as substrate pretreated for 10 mins followed by substrate addition and measured after 40 mins by kinase-Glo luminescence assay; details: read-out: IC50
T2 sequence (Q9Y233 whole entry): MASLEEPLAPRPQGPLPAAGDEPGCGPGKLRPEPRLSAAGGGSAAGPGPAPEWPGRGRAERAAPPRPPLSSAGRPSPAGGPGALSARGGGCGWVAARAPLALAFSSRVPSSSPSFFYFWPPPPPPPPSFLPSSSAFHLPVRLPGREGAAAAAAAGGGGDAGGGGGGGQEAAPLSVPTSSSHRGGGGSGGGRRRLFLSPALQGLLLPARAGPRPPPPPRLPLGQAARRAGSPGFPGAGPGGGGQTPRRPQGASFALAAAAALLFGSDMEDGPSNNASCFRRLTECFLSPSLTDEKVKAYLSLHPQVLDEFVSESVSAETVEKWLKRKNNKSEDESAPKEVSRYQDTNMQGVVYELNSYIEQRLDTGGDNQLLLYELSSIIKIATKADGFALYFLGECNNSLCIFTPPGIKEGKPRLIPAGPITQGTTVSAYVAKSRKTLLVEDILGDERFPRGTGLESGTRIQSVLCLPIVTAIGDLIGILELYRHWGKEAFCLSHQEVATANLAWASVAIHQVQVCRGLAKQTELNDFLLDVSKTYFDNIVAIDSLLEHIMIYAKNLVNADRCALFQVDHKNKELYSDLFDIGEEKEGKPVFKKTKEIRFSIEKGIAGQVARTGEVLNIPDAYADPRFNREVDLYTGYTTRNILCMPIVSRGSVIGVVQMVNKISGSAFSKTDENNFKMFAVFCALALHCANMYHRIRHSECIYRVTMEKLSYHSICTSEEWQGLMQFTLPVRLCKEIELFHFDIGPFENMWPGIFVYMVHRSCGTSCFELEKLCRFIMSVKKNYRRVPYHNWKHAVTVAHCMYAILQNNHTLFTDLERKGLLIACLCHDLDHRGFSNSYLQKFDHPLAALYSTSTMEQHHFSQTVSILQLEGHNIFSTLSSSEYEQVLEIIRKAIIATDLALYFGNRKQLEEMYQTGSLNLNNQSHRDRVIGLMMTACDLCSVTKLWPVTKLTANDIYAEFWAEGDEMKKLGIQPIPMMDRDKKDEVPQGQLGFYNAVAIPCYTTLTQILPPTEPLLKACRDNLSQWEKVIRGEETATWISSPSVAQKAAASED

[4] = Intrinsic clearance in human liver microsomes in presence of NADP/G6P/G6P dehydrogenase/MgCl2 by LC/MS analysis; assay type: ADME, microsome; details: read-out: CLH
How it was run: (§2)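 Phase-1 liver microsomal stability assay for the named species, with intrinsic clearance reported in µl x min^-1 x mg^-1.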

[5] = Intrinsic clearance in dog liver microsomes in presence of NADP/G6P/G6P dehydrogenase/MgCl2 by LC/MS analysis; assay type: ADME, Canis lupus familiaris, microsome; details: read-out: CLH; how it was run: as §2
[6] = target: cGMP-inhibited 3',5'-cyclic phosphodiesterase 3B (Homo sapiens) (UniProt Q13370); experiment: Inhibition of recombinant human N-terminal GST-tagged PDE3B (592 to end residues) expressed in baculovirus infected Sf9 cells at 100 nM using iFl-cAMP/iFl-cGMP as substrate by mobility shift assay relative to control
Chain of cGMP-inhibited 3',5'-cyclic phosphodiesterase 3B (Homo sapiens) (Q13370 whole entry, looked up, the tested form may be a part): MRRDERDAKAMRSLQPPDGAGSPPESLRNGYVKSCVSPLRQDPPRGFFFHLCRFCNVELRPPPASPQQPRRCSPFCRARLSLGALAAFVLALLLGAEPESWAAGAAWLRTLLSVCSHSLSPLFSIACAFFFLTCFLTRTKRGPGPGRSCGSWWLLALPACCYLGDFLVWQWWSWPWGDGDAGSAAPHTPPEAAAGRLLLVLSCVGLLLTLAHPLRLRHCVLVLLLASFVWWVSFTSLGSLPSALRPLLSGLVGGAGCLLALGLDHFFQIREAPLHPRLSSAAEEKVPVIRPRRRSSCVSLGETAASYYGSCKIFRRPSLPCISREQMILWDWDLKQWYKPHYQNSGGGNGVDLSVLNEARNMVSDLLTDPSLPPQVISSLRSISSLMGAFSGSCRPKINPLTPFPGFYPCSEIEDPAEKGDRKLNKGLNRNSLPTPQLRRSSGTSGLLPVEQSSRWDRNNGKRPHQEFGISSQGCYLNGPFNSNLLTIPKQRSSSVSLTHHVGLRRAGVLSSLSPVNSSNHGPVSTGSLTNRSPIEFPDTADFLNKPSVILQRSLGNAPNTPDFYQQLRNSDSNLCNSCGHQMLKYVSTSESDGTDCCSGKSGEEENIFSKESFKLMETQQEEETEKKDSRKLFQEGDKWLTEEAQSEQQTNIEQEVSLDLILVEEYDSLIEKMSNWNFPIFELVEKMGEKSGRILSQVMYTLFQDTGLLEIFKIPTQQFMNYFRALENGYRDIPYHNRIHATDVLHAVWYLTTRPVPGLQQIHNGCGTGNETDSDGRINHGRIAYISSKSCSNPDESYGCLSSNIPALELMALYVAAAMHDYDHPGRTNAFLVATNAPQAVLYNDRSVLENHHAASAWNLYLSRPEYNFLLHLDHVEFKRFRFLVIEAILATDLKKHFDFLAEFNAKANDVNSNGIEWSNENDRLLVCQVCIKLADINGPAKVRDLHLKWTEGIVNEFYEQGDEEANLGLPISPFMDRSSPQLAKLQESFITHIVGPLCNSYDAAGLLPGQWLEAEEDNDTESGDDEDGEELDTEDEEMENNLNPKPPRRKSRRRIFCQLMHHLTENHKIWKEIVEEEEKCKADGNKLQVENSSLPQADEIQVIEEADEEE

[7] = target: T1, Dual specificity calcium/calmodulin-dependent 3',5'-cyclic nucleotide phosphodiesterase 1C; experiment: Inhibition of recombinant human N-terminal GST-tagged PDE1C (2 to 634 residues) expressed in baculovirus infected Sf9 cells at 100 nM using iFl-cAMP/iFl-cGMP as substrate by mobility shift assay relative to control
[8] = Intrinsic clearance in rat liver microsomes in presence of NADP/G6P/G6P dehydrogenase/MgCl2 by LC/MS analysis; assay type: ADME, microsome; details: read-out: CLH; how it was run: as §2
[9] = target: Cone cGMP-specific 3',5'-cyclic phosphodiesterase subunit alpha' (Homo sapiens) (UniProt P51160); experiment: Inhibition of PDE6C (unknown origin) at 100 nM using iFl-cAMP/iFl-cGMP as substrate by mobility shift assay relative to control
[10] = target: T2, cAMP and cAMP-inhibited cGMP 3',5'-cyclic phosphodiesterase 10A; experiment: Inhibition of recombinant human N-terminal GST-tagged PDE10A1 ( 2 to 789 residues) expressed in baculovirus infected Sf9 cells at 100 nM using iFl-cAMP/iFl-cGMP as substrate by mobility shift assay relative to control
[11] = target: 3',5'-cyclic-AMP phosphodiesterase 4B (Homo sapiens) (UniProt Q07343); experiment: Inhibition of recombinant full length human N-terminal GST-tagged PDE4B1 expressed in baculovirus infected Sf9 cells at 100 nM using iFl-cAMP/iFl-cGMP as substrate by mobility shift assay relative to control
[12] = target: T3, High affinity cGMP-specific 3',5'-cyclic phosphodiesterase 9A (Homo sapiens, UniProt O76083); experiment: Inhibition of recombinant full length human N-terminal GST-tagged PDE9A2 expressed in baculovirus infected Sf9 cells at 100 nM using iFl-cAMP/iFl-cGMP as substrate by mobility shift assay relative to control
T3 sequence (O76083 whole entry): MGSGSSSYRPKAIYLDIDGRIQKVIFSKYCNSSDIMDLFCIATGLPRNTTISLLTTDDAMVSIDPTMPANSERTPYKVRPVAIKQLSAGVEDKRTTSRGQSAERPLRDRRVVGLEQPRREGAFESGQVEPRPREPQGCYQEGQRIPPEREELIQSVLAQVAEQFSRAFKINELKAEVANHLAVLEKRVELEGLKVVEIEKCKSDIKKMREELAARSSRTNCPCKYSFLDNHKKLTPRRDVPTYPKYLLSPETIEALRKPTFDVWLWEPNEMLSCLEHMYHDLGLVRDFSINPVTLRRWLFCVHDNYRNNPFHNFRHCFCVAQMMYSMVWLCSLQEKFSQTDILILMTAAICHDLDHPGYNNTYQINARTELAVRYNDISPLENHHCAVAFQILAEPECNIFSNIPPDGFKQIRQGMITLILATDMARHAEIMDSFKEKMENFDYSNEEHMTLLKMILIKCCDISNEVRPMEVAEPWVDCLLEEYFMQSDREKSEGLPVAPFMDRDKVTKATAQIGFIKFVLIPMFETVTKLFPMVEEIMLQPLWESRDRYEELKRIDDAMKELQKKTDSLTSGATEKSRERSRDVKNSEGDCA

[13] = target: cGMP-specific 3',5'-cyclic phosphodiesterase (Homo sapiens) (UniProt O76074); experiment: Inhibition of PDE5A1 (unknown origin) at 100 nM using iFl-cAMP/iFl-cGMP as substrate by mobility shift assay relative to control
[14] = target: High affinity 3',5'-cyclic-AMP phosphodiesterase 7A (Homo sapiens) (UniProt Q13946); experiment: Inhibition of PDE7A (unknown origin) at 100 nM using iFl-cAMP/iFl-cGMP as substrate by mobility shift assay relative to control
Chain of High affinity 3',5'-cyclic-AMP phosphodiesterase 7A (Homo sapiens) (Q13946 whole entry, the tested form may be a part): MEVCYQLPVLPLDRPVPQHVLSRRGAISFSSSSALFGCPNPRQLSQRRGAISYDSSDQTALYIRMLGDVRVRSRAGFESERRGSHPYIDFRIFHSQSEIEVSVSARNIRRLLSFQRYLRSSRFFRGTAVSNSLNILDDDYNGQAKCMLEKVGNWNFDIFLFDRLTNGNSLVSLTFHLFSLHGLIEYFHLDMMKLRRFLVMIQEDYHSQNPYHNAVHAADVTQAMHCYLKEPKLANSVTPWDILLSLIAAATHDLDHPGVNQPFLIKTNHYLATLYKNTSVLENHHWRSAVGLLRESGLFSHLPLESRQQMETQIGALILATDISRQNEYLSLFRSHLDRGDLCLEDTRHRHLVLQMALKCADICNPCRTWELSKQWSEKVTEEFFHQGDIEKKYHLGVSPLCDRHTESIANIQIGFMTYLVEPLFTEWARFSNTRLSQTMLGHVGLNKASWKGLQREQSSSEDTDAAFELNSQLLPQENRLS

[15] = target: Dual 3',5'-cyclic-AMP and -GMP phosphodiesterase 11A (Mus musculus) (UniProt P0C1Q2); experiment: Inhibition of recombinant mouse N-terminal GST-tagged PDE11A (2 to 933 residues) expressed in baculovirus infected Sf9 cells at 100 nM using iFl-cAMP/iFl-cGMP as substrate by mobility shift assay relative to control
[16] = Intrinsic clearance in mouse liver microsomes in presence of NADP/G6P/G6P dehydrogenase/MgCl2/metabolic phase 2 co-factor by LC/MS analysis; assay type: ADME, microsome; details: read-out: CLH
How it was run: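 Mouse liver microsomes incubated with both phase 1 and phase 2 co-factors, with intrinsic clearance expressed in µl x min^-1 x mg^-1.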

[17] = target: T3, High affinity cGMP-specific 3',5'-cyclic phosphodiesterase 9A; experiment: Inhibition of Ca2+/calmodulin-induced recombinant human full length N-terminal GST-tagged PDE9A2 expressed in baculovirus infected Sf9 cells using cGMP as substrate pretreated for 10 mins followed by substrate addition and measured after 60 mins by kinase-Glo luminescence assay; how it was run: as §1
[18] = target: T4, cGMP-dependent 3',5'-cyclic phosphodiesterase (Rattus norvegicus) (UniProt Q01062); experiment: Inhibition of rat PDE2A expressed in baculovirus infected Sf9 cells at 100 nM using iFl-cAMP/iFl-cGMP as substrate by mobility shift assay relative to control
T4 sequence (whole entry): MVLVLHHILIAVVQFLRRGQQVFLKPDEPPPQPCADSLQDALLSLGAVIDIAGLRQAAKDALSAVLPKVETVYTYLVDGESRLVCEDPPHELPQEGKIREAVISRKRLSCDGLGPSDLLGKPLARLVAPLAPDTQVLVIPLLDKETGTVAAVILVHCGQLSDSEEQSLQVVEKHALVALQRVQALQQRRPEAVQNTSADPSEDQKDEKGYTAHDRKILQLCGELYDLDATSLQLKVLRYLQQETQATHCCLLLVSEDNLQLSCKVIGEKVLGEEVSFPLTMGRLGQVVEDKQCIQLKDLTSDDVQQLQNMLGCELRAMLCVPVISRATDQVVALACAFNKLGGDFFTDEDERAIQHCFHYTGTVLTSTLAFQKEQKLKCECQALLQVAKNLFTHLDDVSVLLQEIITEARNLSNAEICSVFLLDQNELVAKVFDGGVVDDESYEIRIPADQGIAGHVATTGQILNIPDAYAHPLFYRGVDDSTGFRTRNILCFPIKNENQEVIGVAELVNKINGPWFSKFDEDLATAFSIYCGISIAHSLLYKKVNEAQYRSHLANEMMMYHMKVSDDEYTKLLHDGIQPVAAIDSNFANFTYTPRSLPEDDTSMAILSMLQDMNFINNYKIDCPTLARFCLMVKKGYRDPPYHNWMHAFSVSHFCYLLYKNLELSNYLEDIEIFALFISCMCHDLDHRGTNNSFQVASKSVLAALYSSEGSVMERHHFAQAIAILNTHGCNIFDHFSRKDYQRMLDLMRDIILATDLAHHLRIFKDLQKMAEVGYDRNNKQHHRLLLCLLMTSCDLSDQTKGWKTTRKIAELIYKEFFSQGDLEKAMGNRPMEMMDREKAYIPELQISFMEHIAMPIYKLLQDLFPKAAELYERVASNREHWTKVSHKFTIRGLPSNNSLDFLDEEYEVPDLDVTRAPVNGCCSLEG

[19] = Intrinsic clearance in rat liver microsomes; assay type: ADME, microsome
[20] = target: T2, cAMP and cAMP-inhibited cGMP 3',5'-cyclic phosphodiesterase 10A; experiment: Inhibition of PDE10 (unknown origin)

Chain of High affinity cAMP-specific and IBMX-insensitive 3',5'-cyclic phosphodiesterase 8A (Homo sapiens) (O60658 whole entry): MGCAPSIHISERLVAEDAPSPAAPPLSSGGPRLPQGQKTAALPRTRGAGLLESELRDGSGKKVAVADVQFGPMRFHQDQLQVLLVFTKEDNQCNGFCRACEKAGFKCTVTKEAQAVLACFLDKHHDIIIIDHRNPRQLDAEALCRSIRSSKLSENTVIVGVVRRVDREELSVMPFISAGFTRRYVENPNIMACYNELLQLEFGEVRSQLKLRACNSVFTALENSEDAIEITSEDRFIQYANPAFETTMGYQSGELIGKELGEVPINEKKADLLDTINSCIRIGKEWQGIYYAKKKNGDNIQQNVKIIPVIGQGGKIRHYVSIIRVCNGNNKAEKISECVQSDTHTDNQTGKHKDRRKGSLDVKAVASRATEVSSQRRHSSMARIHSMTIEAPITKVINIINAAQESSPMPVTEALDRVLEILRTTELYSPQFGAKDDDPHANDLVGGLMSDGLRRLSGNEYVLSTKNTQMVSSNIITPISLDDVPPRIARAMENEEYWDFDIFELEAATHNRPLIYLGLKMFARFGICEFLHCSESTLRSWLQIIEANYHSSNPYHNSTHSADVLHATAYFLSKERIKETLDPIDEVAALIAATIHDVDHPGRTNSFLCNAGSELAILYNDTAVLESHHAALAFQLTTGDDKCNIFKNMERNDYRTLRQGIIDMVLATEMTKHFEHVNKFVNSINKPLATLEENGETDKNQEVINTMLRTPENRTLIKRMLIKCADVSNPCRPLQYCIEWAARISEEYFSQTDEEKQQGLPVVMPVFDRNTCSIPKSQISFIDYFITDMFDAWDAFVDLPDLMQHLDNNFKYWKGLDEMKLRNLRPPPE

| inhibition [1] | IC50 [2] | IC50 [3] | microsomal CLint [4] | microsomal CLint [5] | inhibition [6] | inhibition [7] | microsomal CLint [8] | inhibition [9] | inhibition [10] | inhibition [11] | inhibition [12] | inhibition [13] | inhibition [14] | inhibition [15] | microsomal CLint [16] | IC50 [17] | inhibition [18] | CLH [19] | IC50 [20] | SMILES |
| --- | --- | --- | --- | --- | --- | --- | --- | --- | --- | --- | --- | --- | --- | --- | --- | --- | --- | --- | --- | --- |
| -1% | > 10000 nM | 35 nM | 1.8 µL/min/mg | 7.4 µL/min/mg | 7% | 5% | 5.6 µL/min/mg | 18% | 98% | 4% | -3% | 6% | 26% | 9% | 0.6 µL/min/mg | > 10000 nM | 9% | – | – | Cc1ncc(C)n2nc(-c3ccn4cc(-c5ccccc5)nc4n3)nc12 |
| -4% | – | – | – | – | -3% | 16% | – | -3% | 99% | 3% | -7% | 6% | 8% | 8% | – | – | 8% | – | – | Cc1ncc(C)n2nc(-c3ccc4nc(-c5ccccc5)[nH]c4c3)nc12 |
| – | – | – | 11.6 µL/min/mg | 16.3 µL/min/mg | – | – | 68.9 µL/min/mg | – | – | – | – | – | – | – | 28.9 µL/min/mg | – | – | 68.8 µL/min/mg | 37 nM | Cc1ncc(C)n2nc(-c3ccn4cc(-c5ccccc5)nc4c3)nc12 |
